Laboratory results reported in ChEMBL document CHEMBL1121779, “Thiophene systems. 5. Thieno[3,4-b][1,5]benzoxazepines, thieno[3,4-b][1,5]benzothiazepines, and thieno[3,4-b][1,4]benzodiazepines as potential central nervous system agents” (1981).
Calls of active or inactive are those of the source. The calls are words filed in the database; no cut-off is given here.

Legend:
Rattus norvegicus = assay: Reduction in motor activity in rats following p.o. administration.; type: functional
Summary of the method: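 Rats in groups of five given graded oral doses. Locomotor activity counted per rat over 5 min at the time of peak effect, which was set earlier with a selected dose. MDD50 is the dose giving 50% reduction versus controls, taken from linear regression.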

Mus musculus [1] = assay: Inhibition of tetrabenazine induced depression in mice was following p.o. administration; Inactive.; type: functional, organism-based
Mus musculus [2] = assay: Compound was tested for the neuroleptic activity as measured by it's antagonism of d-amphetamine induced lethality in grouped mice(GAL) when administered perorally; 0.09-0.24; type: functional; settings: po
Mus musculus [3] = assay: Compound was tested for the neuroleptic activity as measured by it's antagonism of d-amphetamine induced lethality in grouped mice(GAL) when administered perorally; 0.1-0.6; type: functional; settings: po
Mus musculus [4] = assay: Minimum effective dose causing antagonism of tetrabenazine induced depression in mice was determined when administered perorally; Inactive at 25 mg/kg; type: functional, organism-based; design: dose 25 mg/kg
Mus musculus [5] = assay: Compound was tested for the neuroleptic activity as measured by it's antagonism of d-amphetamine induced lethality in grouped mice(GAL) when administered perorally; 1.1-2.5; type: functional; settings: po
Mus musculus [6] = assay: Compound was tested for the neuroleptic activity as measured by it's antagonism of d-amphetamine induced lethality in grouped mice(GAL) when administered perorally; type: functional; settings: po
Mus musculus [7] = assay: Compound was tested for the neuroleptic activity as measured by it's antagonism of d-amphetamine induced lethality in grouped mice(GAL) when administered perorally; 1.6-3.8; type: functional; settings: po
Mus musculus [8] = assay: Minimum effective dose causing antagonism of tetrabenazine induced depression in mice was determined when administered perorally; type: functional; settings: po, read-out: MED
Mus musculus [9] = assay: Compound was tested for the neuroleptic activity as measured by it''s antagonism of d-amphetamine induced lethality in grouped mice(GAL) when administered perorally; Inactive at 20 mg/kg; type: functional, organism-based; design: dose 20 mg/kg
Mus musculus [10] = assay: Minimum effective dose causing antagonism of tetrabenazine induced depression in mice was determined when administered perorally; Inactive; type: functional, organism-based
Mus musculus [11] = assay: Minimum effective dose causing antagonism of tetrabenazine induced depression in mice was determined when administered perorally; Inactive at 20 mg/kg; type: functional, organism-based; design: dose 20 mg/kg
Mus musculus [12] = assay: Compound was tested for the neuroleptic activity as measured by it's antagonism of d-amphetamine induced lethality in grouped mice(GAL) when administered perorally; 1.1-1.9; type: functional; settings: po
Mus musculus [13] = assay: Compound was tested for the neuroleptic activity as measured by it's antagonism of d-amphetamine induced lethality in grouped mice(GAL) when administered perorally; Inactive; type: functional, organism-based

Compound	MDD50 (Rattus norvegicus)	MED (Mus musculus [1])	ED50 (Mus musculus [6])	other results
Cc1ccc2c(c1)Oc1cscc1C(N1CCN(CCO)CC1)=N2	37 mg/kg	inactive	–	–
CN1CCN(C2=Nc3ccccc3Oc3ccc(Cl)cc32)CC1 [LOXAPINE]	0.6 mg/kg	inactive	–	ED50 (Mus musculus [2]): 0.14 mg/kg
CN1CCN(C2=Nc3ccccc3Sc3cscc32)CC1	<10 mg/kg	–	–	ED50 (Mus musculus [3]): 0.2 mg/kg; MED (Mus musculus [4]): inactive
CN1CCN(C2=Nc3cc(Cl)ccc3Oc3cscc32)CC1	9.6 mg/kg	inactive	–	ED50 (Mus musculus [5]): 1.6 mg/kg
OCCN1CCN(C2=Nc3ccccc3Sc3cscc32)CC1	<10 mg/kg	inactive	0.2 mg/kg	–
CN1CCN(C2=Nc3ccccc3Oc3c2csc3Cl)CC1	<50 mg/kg	–	–	ED50 (Mus musculus [7]): 2.4 mg/kg; minimal effective dose (Mus musculus [8]): 12.5 mg/kg
CN1CCN(C2=Nc3cscc3Nc3ccc(Cl)cc32)CC1	–	inactive	≤ 5 mg/kg	–
Cc1ccc2c(c1)Oc1cscc1C(N1CCN(C)CC1)=N2	–	–	–	ED50 (Mus musculus [9]): inactive; MED (Mus musculus [10]): inactive
CN1CCN(C2=Nc3cscc3Nc3ccccc32)CC1	15 mg/kg	–	3.2 mg/kg	MED (Mus musculus [11]): inactive
CCN1CCN(C2=Nc3ccccc3Oc3cscc32)CC1	1.66 mg/kg	inactive	–	ED50 (Mus musculus [12]): 1.4 mg/kg
Cc1ccc2c(c1)N=C(N1CCN(CCO)CC1)c1cscc1O2	27.2 mg/kg	–	–	ED50 (Mus musculus [9]): inactive
COc1ccc2c(c1)Oc1cscc1C(N1CCN(C)CC1)=N2	–	inactive	–	ED50 (Mus musculus [13]): inactive
COc1ccc2c(c1)N=C(N1CCN(CCO)CC1)c1cscc1O2	–	inactive	–	ED50 (Mus musculus [13]): inactive
Cc1cccc2c1N=C(N1CCN(CCO)CC1)c1cscc1O2	–	–	–	ED50 (Mus musculus [9]): inactive
CN(C)CCCN1c2ccccc2CCc2ccccc21 [IMIPRAMINE]	>20 mg/kg	–	> 50 mg/kg	minimal effective dose (Mus musculus [8]): 5 mg/kg
CN1CCN(C2=Nc3cscc3N(C)c3ccccc32)CC1	51 mg/kg	–	6.5 mg/kg	minimal effective dose (Mus musculus [8]): 7.6 mg/kg
OCCN1CCN(C2=Nc3cc(Br)ccc3Oc3cscc32)CC1	–	inactive	< 2.5 mg/kg	–
